{"data": "Measurements gathered from unrelated publications", "CYP2C19": "Cytochrome P450 2C19 (CYP2C19, Homo sapiens, UniProt P33261)", "note": "Compare with care: the assays were run in different laboratories."}
{"SMILES": "CN(CCOc1ccc(CC2SC(=O)NC2=O)cc1)c1ccccn1 (stereo not drawn)", "target or system": "A549", "assay": "cell growth or viability, resazurin", "setting": "72 h", "measurement": "CC50", "result": "100 µM"}
{"SMILES": "C[C@H]1Oc2cc(cnc2N)-c2c(nn(C)c2C#N)CN(C)C(=O)c2ccc(F)cc21", "system": "male Sprague-Dawley rat, plasma", "setting": "oral, 5 mg/kg, single dose", "measurement": "Tmax", "result": "1.5 h"}
{"SMILES": "NCc1ccc(-c2nn(Cc3ccncc3)c3ccccc23)o1", "system": "male CD-1 mouse, plasma", "setting": "intravenous, 5 mg/kg", "measurement": "C0", "result": "1360 ng/mL"}
{"SMILES": "O=C(CCCCCCC(=O)Nc1ccccc1)NO", "target or system": "CYP2C19", "assay": "enzyme activity, inhibitor, fluorescence", "measurement": "IC50", "result": "3.26 µM"}
{"SMILES": "CCC(CC)COC(=O)[C@H](C)N[P@](=O)(OC[C@H]1O[C@@](C#N)(c2ccc3c(N)ncnn23)[C@H](O)[C@@H]1O)Oc1ccccc1", "target or system": "A549", "assay": "cell growth or viability, resazurin", "setting": "72 h", "measurement": "CC50", "result": "25 µM"}
{"SMILES": "CSc1ccccc1C(=O)NCCn1cc(C(=O)NCc2cccc(C)n2)c(=O)c2cc3c(cc21)OCO3", "target or system": "CYP2C19", "assay": "enzyme activity, inhibitor", "system": "human, liver microsomes", "setting": "20 min, without NADPH, with preincubation", "measurement": "IC50", "result": "> 100 µM"}
{"SMILES": "O=c1[nH]cc(F)c(=O)[nH]1", "target or system": "A549", "assay": "cell growth or viability, CCK-8", "setting": "50 µM", "measurement": "viability", "result": "27.3%"}
{"SMILES": "OB(O)c1csc2ccccc12", "target or system": "HFF-1", "assay": "cell growth or viability, resazurin", "setting": "50 µM, 24 h", "measurement": "viability", "result": "> 75%"}
{"SMILES": "CN(C)C(=O)c1cc2cnc(Nc3ccc(-c4ccc5c(=O)cc(N6CCOCC6)oc5c4)cc3)nc2n1C1CCCC1.Cl", "system": "BALB/c mouse, plasma", "setting": "intravenous, 2 mg/kg", "measurement": "CL/F", "result": "11.7 mL/min/kg"}
{"SMILES": "C=CCn1c(=O)c2cnc(Nc3ccc(N4CCN(C)CC4)cc3)nc2n1-c1ccc2c(n1)[C@@](O)(CC)CC2", "system": "dog, plasma", "setting": "intravenous, 3 mg/kg", "measurement": "clearance", "result": "46 mL/min/kg"}
{"SMILES": "CSc1ccccc1C(=O)NCCn1cc(C(=O)NCc2cccc(C)n2)c(=O)c2cc3c(cc21)OC(F)(F)O3", "target or system": "CYP2C19", "assay": "enzyme activity, inhibitor", "system": "human, liver microsomes", "setting": "20 min, without NADPH, with preincubation", "measurement": "IC50", "result": "> 100 µM"}
{"SMILES": "[N-]=[N+]=N[C@]1(CO)O[C@@H](n2ccc(N)nc2=O)[C@@H](F)[C@@H]1O", "target or system": "A549", "assay": "cell growth or viability, ATP luminescence", "setting": "72 h", "measurement": "CC50", "result": "> 50 µM"}
